Reference: PMC4697833 (Bioorganic & medicinal chemistry, 2015)
Read-outs that look alike come from different tables or passages of the source.

Legend:
TEX cells [1] = assay: Methylcellulose clonal growth assay with TEX cells; format: cell-based, human; settings: 11 d growth on methylcellulose
Method in brief: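 TEX cells were suspended in methylcellulose medium with penicillin (100 I.U./mL) and streptomycin (100 µg/mL) at a final 1.2 × 10⁴ cells/mL, i.e. 6,000 cells/well. Test compound, diluted in TEX medium, or DMSO (0.05%, control) was added. Cells were plated as technical triplicates and grown 11 d at 37 °C, 5% CO₂. Two people counted colonies independently at 10X. Values are the mean of 3 biological replicates ± S.D., with unpaired t-tests against DMSO.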

[2] = test system: U-87 MG (glioblastoma multiforme); assay: Alamar blue cytotoxicity assay, U-87 MG; format: cell-based, human; settings: read-out: Growth inhibitory activity (IC50) U-87 MG
TEX cells [3] = assay: Alamar blue cytotoxicity assay, TEX; format: cell-based, human; settings: Homo sapiens, 48 h, read-out: Growth inhibitory activity (IC50) TEX
Method in brief: (§1)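 Suspension cells (CCRF-CEM; TEX in IMDM with L-glutamine, 15% FBS, SCF 20 ng/mL, IL-3 2 ng/mL, penicillin/streptomycin) were seeded at 10,000 cells/well 24 h before compound addition. Cultures were kept at 37 °C in humidified 5% CO₂. Viability was read with Alamar blue. IC50 is mean ± S.D. of n ≥ 3 biological replicates.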

[4] = test system: murine AML cell line B140H (cytarabine-resistant); assay: Murine cytotoxicity assay, B140H; format: cell-based; settings: Mus musculus, read-out: Growth inhibitory activity (IC50) B140H
Method in brief: (§2)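 Murine AML lines were used: B117P and B140P from BXH-2 mice, which develop leukemia from an endogenous murine leukemia virus, and their counterparts B117H and B140H. Cells per well were 25,000 (B117P), 28,000 (B117H), 36,000 (B140P) and 44,000 (B140H) in 96-well format. IC50 values are mean ± S.D. from biological triplicate.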

[5] = test system: MCF-7 (breast adenocarcinoma); assay: Alamar blue cytotoxicity assay, MCF-7; format: cell-based, human
Method in brief: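 MCF-7 cells were grown in MEM with 10% FBS, bovine insulin 0.01 mg/mL, penicillin and streptomycin at 37 °C in 5% CO₂. They were detached with trypsin-EDTA or TrypLE and seeded at 5,000 cells/well 24 h before dosing. Readout was Alamar blue reduction. IC50 is mean ± S.D. from n ≥ 3 biological replicates.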

[6] = test system: CCRF-CEM (acute lymphoblastic leukemia); assay: Alamar blue cytotoxicity assay, CCRF-CEM; format: cell-based, human; settings: read-out: Growth inhibitory activity (IC50) CCRF-CEM
Method in brief: as §1

[7] = test system: murine AML cell line B117H (cytarabine-resistant); assay: Murine cytotoxicity assay, B117H; format: cell-based; settings: Mus musculus, read-out: Growth inhibitory activity (IC50) B117H
Method in brief: as §2

Measured LogD7.4 = format: physicochemical; settings: pH 7.4
Method in brief: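 LogD at pH 7.4 was determined experimentally by liquid-liquid distribution chromatography, run by a contract analytical lab. Each value is the average of two measurements. The assay's measurable range is 1–5 log units.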

[8] = test system: HL-60 (acute promyelocytic leukemia); assay: Alamar blue cytotoxicity assay, HL-60; format: cell-based, human
TEX cells [9] = assay: Intracellular ROS induction; format: cell-based, human; settings: 30 min
Method in brief: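 TEX cells were seeded at 5 × 10⁵ cells/mL and incubated overnight at 37 °C, 5% CO₂. They were then exposed to test compound at 25 or 100 µM, with H₂O₂ 100 µM as positive control. CellROX Green (5 µM final) was added at once, followed by 30 min at 37 °C. Cells were washed twice in FACS buffer and 5 × 10⁴ events recorded. Median fluorescence was normalized to untreated control. Runs were in quadruplicate (H₂O₂ triplicate); mean ± S.D.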

CD34+CD38− TEX cells = assay: Flow cytometry viability of CD34+CD38− TEX cells; format: cell-based; settings: Homo sapiens, 12 h, read-out: cell viability of CD34+CD38− TEX cells
Method in brief: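 TEX cells at 1 × 10⁶ cells/mL were dosed for 12 h at 37 °C, 20% O₂, 5% CO₂ (final DMSO 0.03% v/v). Test compound was given at 25, 15 or 2.5 µM; the doxorubicin reference at 2.5, 0.5 or 0.05 µM. Cells were stained for CD34/CD38 (10 min, 4 °C), then Annexin V-FITC/7-AAD (10 min, RT, dark). Over 5 × 10⁴ events were collected. Viable cells were double-negative. Values are mean ± S.D. of 3–5 biological replicates; unpaired t-test versus untreated.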

[10] = test system: murine AML cell line B140P; assay: Murine cytotoxicity assay, B140P; format: cell-based; settings: Mus musculus, read-out: Growth inhibitory activity (IC50) B140P
Method in brief: as §2

[11] = test system: murine AML cell line B117P; assay: Murine cytotoxicity assay, B117P; format: cell-based; settings: Mus musculus, read-out: Growth inhibitory activity (IC50) B117P
Method in brief: as §2

[12] = test system: total bone marrow cell population; assay: Flow cytometry viability of total bone marrow cells; format: cell-based, human; settings: 25 µM, 12 h
Method in brief: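 Cells were plated at 1 × 10⁶ cells/mL with test compound (25 µM) or doxorubicin (0.5 µM) for 12 h (final DMSO 0.03%). Staining was CD34/CD38, then Annexin V/7-AAD, with over 5 × 10⁴ events. Viability is the unstained fraction, mean ± S.D. of n ≥ 3; unpaired t-tests.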

DU-145 (prostate cancer) = assay: Alamar blue cytotoxicity assay, DU-145; format: cell-based, human
[13] = test system: GBM6 (glioblastoma multiforme); assay: Alamar blue cytotoxicity assay, GBM6; format: cell-based, human
[14] = test system: NCI/ADR-RES (ovarian cancer; adriamycin-resistant); assay: Alamar blue cytotoxicity assay, NCI/ADR-RES; format: cell-based, human; settings: read-out: Growth inhibitory activity (IC50) NCI/ADR-RES; mean ± S.D.
Method in brief: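 Adherent NCI/ADR-RES cells were seeded at 5,000 cells/well 24 h prior to compound treatment and kept at 37 °C, 5% CO₂. Growth was measured by Alamar blue. IC50 values are mean ± S.D. over n ≥ 3 biological replicates.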

[15] = mice, oral dosing 100 mg/kg; cited from earlier work
[16] = cited from earlier work
[17] = canine, oral dosing 100 mg/kg; cited from earlier work
mice = settings: continuous oral dosing 100 mg/kg daily for over four weeks; cited from earlier work
[18] = Homo sapiens, MCF7, read-out: Growth inhibitory activity (IC50) MCF-7
[19] = Homo sapiens, HL-60, read-out: Growth inhibitory activity (IC50) HL-60
[20] = Homo sapiens, DU-145, read-out: Growth inhibitory activity (IC50) DU-145
[21] = Homo sapiens, GBM6, read-out: Growth inhibitory activity (IC50) GBM6
[22] = read-out: Growth inhibitory activity (IC50) MCF-7, mean ± S.D.
[23] = read-out: Growth inhibitory activity (IC50) HL-60, mean ± S.D.
[24] = read-out: Growth inhibitory activity (IC50) DU-145, mean ± S.D.

Nc1ccn([C@@H]2O[C@H](CO)[C@@H](O)[C@@H]2O)c(=O)n1 [AraC, cytarabine]
Colonies (mean number ± S.D.) (TEX cells [1]; 0.1 µM): 2.6 ± 1.0

C=C1C(=O)O[C@@H]2/C=C(\C)CC/C=C(\C)CC[C@@H]12 [CTL, Costunolide]
IC50 ([2]; Homo sapiens, U-87 MG): 9.6 ± 0.8 µM | IC50 (TEX cells [3]): 4.9 ± 0.4 µM | IC50 [4]: 2.8 ± 0.7 µM | IC50 [5, 18]: 17.5 ± 3.7 µM | IC50 ([6]; Homo sapiens, CCRF-CEM): 2.3 ± 0.2 µM | IC50 [7]: 4.8 ± 0.7 µM | Colonies (mean number ± S.D.) (TEX cells [1]; 2.5 µM): 6.9 ± 3.6 | Colonies (mean number ± S.D.) (TEX cells [1]; 15 µM, N.D. = clonal growth not detected): 5.6 ± 4.7 | chromatographic logD (Measured LogD7.4): 2.9 | IC50 [8, 19]: 13 ± 0.2 µM | induction of intracellular ROS (MFI normalized to untreated control) (TEX cells [9]; 100 µM): 2.2 fold | viability at 25 µM (CD34+CD38− TEX cells): 1 to 10% | IC50 [10]: 3.6 ± 1.2 µM | IC50 [11]: 3.5 ± 0.4 µM | reduction in total BM viability [12]: 22–26% | IC50 (DU-145 (prostate cancer); [20]): 7.7 ± 2.8 µM | IC50 [13, 21]: 7 ± 1.8 µM

C=C1C(=O)O[C@H]2[C@H]1CCC(C)=C1CC[C@@](C)(O)[C@@H]12 [Compound 1, Micheliolide]
IC50 ([2]; Homo sapiens, U-87 MG): 17.8 ± 5 µM | IC50 (TEX cells [3]): 2.7 ± 0.4 µM | IC50 [4]: 9.3 ± 1.5 µM | IC50 [5, 18]: 9.6 ± 1 µM | IC50 ([6]; Homo sapiens, CCRF-CEM): 2.7 ± 1.1 µM | IC50 [7]: 8.8 ± 1.7 µM | Colonies (mean number ± S.D.) (TEX cells [1]; 2.5 µM): 4.2 ± 2.5 | chromatographic logD (Measured LogD7.4): 2.18 | IC50 [8, 19]: 9.2 ± 2.2 µM | induction of intracellular ROS (MFI normalized to untreated control) (TEX cells [9]; 25 µM): 1.7 fold | induction of intracellular ROS (MFI normalized to untreated control) (TEX cells [9]; 100 µM): 2.9 fold | viability at 25 µM (CD34+CD38− TEX cells): 1 to 10% | IC50 [10]: 10 ± 0.4 µM | IC50 [11]: 6.4 ± 1 µM | reduction in total BM viability [12]: 22–26% | IC50 (DU-145 (prostate cancer); [20]): 14.8 ± 4 µM | IC50 [13, 21]: 8.5 ± 0.7 µM

C=C1C(=O)OC2C1CCC(C)=CCCC1(C)OC21 (stereo not drawn) [Compound 2, cis-PTL]
IC50 ([2]; mean ± S.D.): 9.1 ± 4.4 µM | IC50 [5, 22]: 7.5 ± 0.8 µM | IC50 ([6]; mean ± S.D.): 2.2 ± 1 µM | LogD7.4 (Measured LogD7.4; average of two measurements): 2.00 | IC50 [8, 23]: 8 ± 1.1 µM | IC50 [14]: 9.4 ± 2.1 µM | IC50 (DU-145 (prostate cancer); [24]): 6 ± 4.2 µM | IC50 ([13]; read-out: Growth inhibitory activity (IC50) GBM6, mean ± S.D.): 3.3 ± 0.8 µM

C/C1=C\CC[C@@]2(C)O[C@@H]2[C@H]2OC(=O)[C@@H](CN(C)C)[C@@H]2CC1.O=C(O)/C=C/C(=O)O [DMAPT, dimethylamino-parthenolide fumarate]
Cmax [15]: 25 µM | IC50 [5, 22]: 10.4 ± 1.2 µM | increase of water solubility versus PTL [16]: ~ 1000 fold | IC50 ([6]; mean ± S.D.): 1.9 ± 0.4 µM | IC50 [8, 23]: 7.1 ± 0.4 µM | IC50 [14]: 12.3 ± 2.7 µM | Cmax [17]: 61 µM | IC50 (DU-145 (prostate cancer); [24]): 8.4 ± 4.5 µM | toxicity to mice (mice): no measurable toxicity
